Compounds with a hit are over-represented: about 2.7% of the library has one in this group of screens.
FGF22 binding-1 = shifts melting point of recombinant human FGF22 | Q9HCT0 | actives 1.5% (n = 340,000) | recombinant FGF22 thermal shift, SYPRO orange fluorescence; percent of sucrose octasulfate shift, DMSO zero | activity (Tm shift, normalised), % at 9.99 µM;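 active means mean Tm shift, scaled 0 neutral to 100 positive control, at about 1.3% or above, every replicate too, limit read from the data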
S100A4 MyoIIA = inhibitors of human S100A4 binding to myosin IIA peptide | P26447 | S100A4/TAMRA-MyoIIA peptide fluorescence polarization | inhibition, % at 10.7 µM | actives 0.14% (n = 360,000) | AID 652163;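 active means mean inhibition of at least 70% across replicates, with every replicate also reaching that level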
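Test system: S100A4 monomer protein; Medium: HEPES pH 7.2 with CaCl2, KCl, NaCl, DTT, Triton; Probe or stimulus: TAMRA-labelled myosin IIA heavy-chain peptide probe, 5 nM; Doses: one dose per compound; Times: polarization read 5 min after assay mix addition, stable 5–60 min; Benchmarks: neutral control DMSO, positive control TFP.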
Env fusion inh = blocks HIV Env-driven cell-cell fusion. HeLa-JRFL Env/CEM21 cell fusion, luciferase. inhibition, % at 12.3 µM. actives 1.1% (n = 360,000);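 active means mean replicate inhibition score of at least 50 and every replicate individually at or above 50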;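 further: 0% = plate neutral controls and 100% = maraviroc near 300 nM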
E-selectin induc = induces E-selectin expression in human endothelial cells; HUVEC E-selectin immunofluorescence imaging; normalized: neutral wells 0, TNF-alpha wells 100; AID 686992; activation, % at 7.58 µM; P16581; actives 0.37% (n = 260,000);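 active means mean E-selectin-positive cell signal at least 10% of the positive control, reached in at least 60% of replicates, without over 20% cell loss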
Target sequence (P16581 whole entry, looked up): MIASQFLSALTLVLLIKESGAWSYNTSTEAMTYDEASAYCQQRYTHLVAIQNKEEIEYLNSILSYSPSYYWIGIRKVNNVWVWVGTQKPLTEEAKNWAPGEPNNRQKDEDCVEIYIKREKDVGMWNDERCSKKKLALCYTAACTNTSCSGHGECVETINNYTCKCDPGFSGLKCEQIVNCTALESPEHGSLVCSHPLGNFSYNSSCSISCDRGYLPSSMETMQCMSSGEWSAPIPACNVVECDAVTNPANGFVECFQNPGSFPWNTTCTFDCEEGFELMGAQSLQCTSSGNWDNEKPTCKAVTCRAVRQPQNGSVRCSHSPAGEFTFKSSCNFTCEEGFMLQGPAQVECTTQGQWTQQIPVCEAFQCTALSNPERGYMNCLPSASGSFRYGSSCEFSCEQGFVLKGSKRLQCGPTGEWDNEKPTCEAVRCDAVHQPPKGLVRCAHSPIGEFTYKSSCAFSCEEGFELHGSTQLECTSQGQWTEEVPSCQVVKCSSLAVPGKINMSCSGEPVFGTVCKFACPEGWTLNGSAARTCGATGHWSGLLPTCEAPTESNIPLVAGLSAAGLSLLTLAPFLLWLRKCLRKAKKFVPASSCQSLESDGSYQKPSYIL
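Test system: HUVEC | Signal: Immunofluorescence imaging | Read-out: Percent E-selectin-positive cells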
CFTR F508del cor = CFTR F508del correction in bronchial cells; CFBE cells, YFP halide quenching; stimulated with forskolin plus potentiator P3; % fluorescence drop versus neutral controls; activity (quench increase), % at 7.58 µM; actives 0.36% (n = 350,000);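 active means mean added fluorescence quench of at least 8% versus neutral control, with both replicates also reaching 8%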;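 further: cells transiently co-express mutant CFTR-F508del with the halide-sensitive YFP; corrector assay measuring rescue of mutant channel to the surface after 24 h compound exposure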
FGF22 binding-2 = binders of human FGF22 by thermal shift. recombinant FGF22 thermal shift, SYPRO orange fluorescence. shares compounds with FGF22 binding-1. actives 2% (n = 1,000). thermal shift activity, °C (ΔTm) at 38 µM;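 active means fitted rise in melting shift crosses a set limit at or below the top valid dose tested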
FGF22 TSA DP = binders of human FGF22 by thermal shift | shares compounds with FGF22 binding-1 | Thermal shift assay, SYPRO orange, melting temperature shift | Tm shift (activity), % at 38 µM | 50 tested, under 10 active | AID 743017;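 active means compounds whose fitted dose curve of melting temperature shift rises past a set threshold within the tested doses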
SYPRO no-protein = shows thermal shift signal without protein, FGF22 counter-screen. shares compounds with FGF22 binding-1. compound-only SYPRO orange thermal shift counter-screen, no protein. AC50, µM (top dose mostly 38 µM). actives 2% (n = 1,000). AID 743019;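 active means rising signal whose fitted curve reaches the 0.54 level within the top valid dose, showing a melting point, actives reach about 13 µM in these data; inactive means the rest, including activity in the opposite direction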; further: value is where the raw curve crosses a fixed level and not half-maximal
Starred values were filed as active, the others as inactive; [ ] = another dose, or the depositor's remark.

Screening CCCC(=O)Nc1ccc2c(c1)C(=O)N(C)C[C@H](OC)[C@H](C)CN(C(=O)c1cccnc1)[C@@H](C)CO2 returned FGF22 binding-1 0, S100A4 MyoIIA -6, E-selectin induc 0 and CFTR F508del cor 6.
Screening C[C@H]1CN([C@@H](C)CO)C(=O)c2cc(C#Cc3ccccn3)cnc2O[C@@H]1CN(C)CC1CCCC1 returned CFTR F508del cor -3.
O=C(N/N=C/c1ccc(C(F)(F)F)cc1)c1ccc(O)cc1 was read as FGF22 binding-1 2.4*, S100A4 MyoIIA 1, Env fusion inh -2, E-selectin induc 20, CFTR F508del cor 1, FGF22 binding-2 -0.069, FGF22 TSA DP 0 and SYPRO no-protein inactive.
For CC(C)C#Cc1cnc2c(c1)C(=O)N([C@@H](C)CO)C[C@H](C)[C@@H](CN(C)C(=O)c1cnccn1)O2 the results were FGF22 binding-1 1.5*, S100A4 MyoIIA 7, Env fusion inh -58[16.7 µM], E-selectin induc 0, CFTR F508del cor -1, FGF22 binding-2 0.039[42 µM] and SYPRO no-protein inactive.
COc1ccc(/C(=N\Nc2ccccc2C(=O)O)c2ccccc2)cc1 was read as FGF22 binding-1 1.8*, S100A4 MyoIIA -21, Env fusion inh -49, E-selectin induc 0, CFTR F508del cor -2, FGF22 binding-2 0.19 and SYPRO no-protein inactive.
`C(=N\Nc1nc(-c2ccccc2)cs1)/c1cccnc1` gave Env fusion inh -90.
O=C(C[C@H]1CC[C@@H]2[C@H](COC[C@H](O)CN2S(=O)(=O)c2cccc(Cl)c2)O1)Nc1ccccc1 was read as FGF22 binding-1 1.4*, S100A4 MyoIIA -5, E-selectin induc 0, CFTR F508del cor -2, FGF22 binding-2 0.041[42 µM], FGF22 TSA DP 0 and SYPRO no-protein inactive.
`O=C(Nc1ccc(N2CCOCC2)c(F)c1)c1cccs1` gave FGF22 binding-1 0, S100A4 MyoIIA 8, Env fusion inh -47, E-selectin induc 0 and CFTR F508del cor 0.
`COc1ccc(-c2cnc3c(c2)C(=O)N([C@H](C)CO)C[C@H](C)[C@H](CN(C)C(=O)Cc2ccccn2)O3)cc1` gave FGF22 binding-1 0, S100A4 MyoIIA 2, Env fusion inh -4[16.7 µM], E-selectin induc 1 and CFTR F508del cor 1.
O=C(Nc1ccc(S(=O)(=O)N2CCCC2)cc1)c1ccccc1 was read as FGF22 binding-1 1.6*, S100A4 MyoIIA -5, Env fusion inh -1, CFTR F508del cor -3, FGF22 binding-2 -0.15, FGF22 TSA DP 0 and SYPRO no-protein inactive.
For CC(C)NC(=O)N1C[C@H]2[C@@H](c3ccccc31)[C@H](CO)N2C(=O)c1cccnc1 the results were FGF22 binding-1 1.3*, S100A4 MyoIIA 3, E-selectin induc 0, CFTR F508del cor 0, FGF22 binding-2 -0.023 and SYPRO no-protein inactive.
Screening O=C(C1CCOCC1)N1C[C@@H]2[C@H](c3ccccc31)[C@@H](CO)N2Cc1ccccc1 returned FGF22 binding-1 1.5*, S100A4 MyoIIA 7, E-selectin induc 0, CFTR F508del cor 0, FGF22 binding-2 -0.021[42 µM] and SYPRO no-protein inactive.
`CCCNC(=O)C[C@@H]1CC[C@@H]2[C@@H](COc3ccc(NC(=O)c4ccc(C(F)(F)F)cc4)cc3C(=O)N2C)O1` gave E-selectin induc 0 and CFTR F508del cor 1.
Screening CS(=O)(=O)N1CCCCN2[C@H](CO)[C@H](c3ccc(C#Cc4ccccn4)cc3)[C@@H]2C1 returned FGF22 binding-1 1.5*, S100A4 MyoIIA 10, E-selectin induc 1, CFTR F508del cor 0, FGF22 binding-2 0.16[42 µM] and SYPRO no-protein inactive.

Assay outcomes deposited in PubChem by Broad Institute.
